Laboratory results from ChEMBL document CHEMBL3244382, “Structural requirements for antileukemic activity among the naturally occurring and semisynthetic maytansinoids” (J Med Chem, 1978).
≈ marks a conversion by molar mass, not a printed value. Calls of active or inactive are those of the source.

What was measured:
Mus musculus [1] = assay: Toxicity in PS mouse allografted with mouse P388 cells assessed as survival at 12.5 ug/kg after 4 days; assay type: organism-based; details: in vivo, 0.0125 mg/kg, 96 h
Procedure, shortened: (§1)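 PS (P388) leukemic mice, six started per dose group. Toxicity scored as survivors on the toxicity day over the number of mice started. The toxicity day is normally 4 days after the first injection.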

P388 [2] = assay: Antitumor activity against mouse P388 cells allografted in PS mouse assessed as median survival time at 3.1 ug/kg relative to control; assay type: functional
Procedure, shortened: (§2)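 P388 leukemia (PS) in mice, six mice started per dose group. Read-out is T/C: median survival time of the treated group divided by that of the untreated control group, expressed as a percent. The NIH protocol counts a compound as active when T/C > 125%.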

Mus musculus [3] = assay: Toxicity in PS mouse allografted with mouse P388 cells assessed as survival at 50 ug/kg after 4 days; assay type: organism-based; details: in vivo, 0.05 mg/kg, 96 h; procedure, shortened: as §1
Mus musculus [4] = assay: Toxicity in PS mouse allografted with mouse P388 cells assessed as survival at 1.6 ug/kg after 4 days; assay type: organism-based; details: in vivo, 0.0016 mg/kg, 96 h; procedure, shortened: as §1
P388 [5] = assay: Antitumor activity against mouse P388 cells allografted in PS mouse assessed as median survival time at 0.1 ug/kg relative to control; assay type: functional; procedure, shortened: as §2
Mus musculus [6] = assay: Toxicity in PS mouse allografted with mouse P388 cells assessed as survival at 0.8 ug/kg after 4 days; assay type: organism-based; details: in vivo, 0.0008 mg/kg, 96 h; procedure, shortened: as §1
Mus musculus [7] = assay: Toxicity in PS mouse allografted with mouse P388 cells assessed as survival at 0.2 ug/kg after 4 days; assay type: organism-based; details: in vivo, 0.0002 mg/kg, 96 h; procedure, shortened: as §1
Mus musculus [8] = assay: Toxicity in PS mouse allografted with mouse P388 cells assessed as change in body weight at 6.2 ug/kg relative to control; assay type: organism-based; details: in vivo, 0.0062 mg/kg
Procedure, shortened: (§3)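 P388 (PS) leukemia in mice, 6 mice per dose group. Weight change is the difference in grams between treated and control animals. Survivors are recorded on toxicity day, normally 4 days after the first injection.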

Mus musculus [9] = assay: Toxicity in PS mouse allografted with mouse P388 cells assessed as change in body weight at 0.4 ug/kg relative to control; assay type: organism-based; details: in vivo, 0.0004 mg/kg
Procedure, shortened: (§4)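 PS (P388 leukemia) mice, six per dose group. Toxicity read as the difference in grams between the weights of treated and control animals.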

Mus musculus [10] = assay: Toxicity in PS mouse allografted with mouse P388 cells assessed as survival at 0.4 ug/kg after 4 days; assay type: organism-based; details: in vivo, 0.0004 mg/kg, 96 h; procedure, shortened: as §1
Mus musculus [11] = assay: Toxicity in PS mouse allografted with mouse P388 cells assessed as survival at 3.1 ug/kg after 4 days; assay type: organism-based; details: in vivo, 0.0031 mg/kg, 96 h; procedure, shortened: as §1
P388 [12] = assay: Antitumor activity against mouse P388 cells allografted in PS mouse assessed as median survival time at 1.6 ug/kg relative to control; assay type: functional; procedure, shortened: as §2
Mus musculus [13] = assay: Toxicity in PS mouse allografted with mouse P388 cells assessed as change in body weight at 1.6 ug/kg relative to control; assay type: organism-based; details: in vivo, 0.0016 mg/kg; procedure, shortened: as §3
Mus musculus [14] = assay: Toxicity in PS mouse allografted with mouse P388 cells assessed as survival at 6.2 ug/kg after 4 days; assay type: organism-based; details: in vivo, 0.0062 mg/kg, 96 h; procedure, shortened: as §1
Mus musculus [15] = assay: Toxicity in PS mouse allografted with mouse P388 cells assessed as change in body weight at 25 ug/kg relative to control; assay type: organism-based; details: in vivo, 0.025 mg/kg; procedure, shortened: as §3
P388 [16] = assay: Antitumor activity against mouse P388 cells allografted in PS mouse assessed as median survival time at 0.2 ug/kg relative to control; assay type: functional; procedure, shortened: as §2
Mus musculus [17] = assay: Toxicity in PS mouse allografted with mouse P388 cells assessed as survival at 0.1 ug/kg after 4 days; assay type: organism-based; details: in vivo, 0.0001 mg/kg, 96 h; procedure, shortened: as §1
P388 [18] = assay: Antitumor activity against mouse P388 cells allografted in PS mouse assessed as median survival time at 6.2 ug/kg relative to control; assay type: functional; procedure, shortened: as §2
Mus musculus [19] = assay: Toxicity in PS mouse allografted with mouse P388 cells assessed as change in body weight at 12.5 ug/kg relative to control; assay type: organism-based; details: in vivo, 0.0125 mg/kg; procedure, shortened: as §3
Mus musculus [20] = assay: Toxicity in PS mouse allografted with mouse P388 cells assessed as change in body weight at 3.1 ug/kg relative to control; assay type: organism-based; details: in vivo, 0.0031 mg/kg; procedure, shortened: as §3
Mus musculus [21] = assay: Toxicity in PS mouse allografted with mouse P388 cells assessed as change in body weight at 0.1 ug/kg relative to control; assay type: organism-based; details: in vivo, 0.0001 mg/kg; procedure, shortened: as §4
KB = assay: Cytotoxicity against human KB cells; assay type: functional; details: read-out: ED50 (the source's name)
P388 [22] = assay: Antitumor activity against mouse P388 cells allografted in PS mouse assessed as median survival time at 25 ug/kg relative to control; assay type: functional; procedure, shortened: as §2
Mus musculus [23] = assay: Toxicity in PS mouse allografted with mouse P388 cells assessed as survival at 25 ug/kg after 4 days; assay type: organism-based; details: in vivo, 0.025 mg/kg, 96 h; procedure, shortened: as §1
P388 [24] = assay: Antitumor activity against mouse P388 cells allografted in PS mouse assessed as median survival time at 0.8 ug/kg relative to control; assay type: functional; procedure, shortened: as §2
Mus musculus [25] = assay: Toxicity in PS mouse allografted with mouse P388 cells assessed as change in body weight at 0.8 ug/kg relative to control; assay type: organism-based; details: in vivo, 0.0008 mg/kg; procedure, shortened: as §4
P388 [26] = assay: Antitumor activity against mouse P388 cells allografted in PS mouse assessed as median survival time at 50 ug/kg relative to control; assay type: functional; procedure, shortened: as §2
Tubulin (Homo sapiens) = Tubulin (Homo sapiens) (UniProt P68371+Q9H4B7+P0DPH7+P68366+Q13509+Q71U36+P04350+Q3ZCM7+P07437+P68363+Q9BQE3+Q6PEY2+Q13885+Q9BVA1+Q9BUF5); assay: Inhibition of brain tubulin polymerization (unknown origin) at 37 degC by spectrophotometry
Mus musculus [27] = assay: Toxicity in PS mouse allografted with mouse P388 cells assessed as change in body weight at 0.2 ug/kg relative to control; assay type: organism-based; details: in vivo, 0.0002 mg/kg; procedure, shortened: as §4
P388 [28] = assay: Antitumor activity against mouse P388 cells allografted in PS mouse assessed as median survival time at 12.5 ug/kg relative to control; assay type: functional; procedure, shortened: as §2
Paracentrotus lividus = assay: Antimitotic activity against sea urchin eggs assessed as drug level causing inhibition of mitosis; assay type: functional; details: Egg
Mus musculus [29] = assay: Toxicity in PS mouse allografted with mouse P388 cells assessed as change in body weight at 50 ug/kg relative to control; assay type: organism-based; details: in vivo, 0.05 mg/kg; procedure, shortened: as §3
P388 [30] = assay: Antitumor activity against mouse P388 cells allografted in PS mouse assessed as median survival time at 0.4 ug/kg relative to control; assay type: functional; procedure, shortened: as §2
Mus musculus [31] = assay: Toxicity in PS mouse allografted with mouse P388 cells assessed as change in body weight at 100 ug/kg relative to control; assay type: organism-based; details: in vivo, 0.1 mg/kg; procedure, shortened: as §3
Mus musculus [32] = assay: Toxicity in PS mouse allografted with mouse P388 cells assessed as survival at 100 ug/kg after 4 days; assay type: organism-based; details: in vivo, 0.1 mg/kg, 96 h; procedure, shortened: as §1
P388 [33] = assay: Antitumor activity against mouse P388 cells allografted in PS mouse assessed as median survival time at 100 ug/kg relative to control; assay type: functional; procedure, shortened: as §2
Mus musculus [34] = assay: Toxicity in PS mouse allografted with mouse P388 cells assessed as survival at 200 ug/kg after 4 days; assay type: organism-based; details: in vivo, 0.2 mg/kg, 96 h; procedure, shortened: as §1
P388 [35] = assay: Antitumor activity against mouse P388 cells allografted in PS mouse assessed as median survival time at 200 ug/kg relative to control; assay type: functional; procedure, shortened: as §2
P388 [36] = assay: Antitumor activity against mouse P388 cells allografted in PS mouse assessed as median survival time at 1.5 ug/kg relative to control; assay type: functional; procedure, shortened: as §2
Mus musculus [37] = assay: Toxicity in PS mouse allografted with mouse P388 cells assessed as survival at 1.5 ug/kg after 4 days; assay type: organism-based; details: in vivo, 0.0015 mg/kg, 96 h; procedure, shortened: as §1
Mus musculus [38] = assay: Toxicity in PS mouse allografted with mouse P388 cells assessed as change in body weight at 200 ug/kg relative to control; assay type: organism-based; details: in vivo, 0.2 mg/kg; procedure, shortened: as §3
Mus musculus [39] = assay: Toxicity in PS mouse allografted with mouse P388 cells assessed as change in body weight at 1.5 ug/kg relative to control; assay type: organism-based; details: in vivo, 0.0015 mg/kg; procedure, shortened: as §4

SMILES | Activity (Mus musculus [1]) | T/C (P388 [2]) [%] | Activity (Mus musculus [3]) | Activity (Mus musculus [4]) | Activity (Mus musculus [6]) | Activity (Mus musculus [8]) [g] | Activity (Mus musculus [11]) | Activity (Mus musculus [14]) | Activity (Mus musculus [15]) [g] | T/C (P388 [18]) [%] | Activity (Mus musculus [19]) [g] | Activity (Mus musculus [20]) [g] | EC50 (KB) [ng/mL] | T/C (P388 [22]) [%] | Activity (Mus musculus [23]) | T/C (P388 [24]) [%] | Activity (Mus musculus [25]) [g] | T/C (P388 [26]) [%] | inhibition (Tubulin (Homo sapiens)) | T/C (P388 [28]) [%] | other results
COc1cc2cc(c1Cl)N(C)C(=O)C[C@H](OC(=O)[C@H](C)N(C)C(=O)C(C)C)[C@]1(C)O[C@H]1[C@H](C)[C@@H]1C[C@@](O)(NC(=O)O1)[C@H](OC)/C=C/C=C(\C)C2 | Non-toxic | 145 | Toxic | Non-toxic | Non-toxic | -1.3 | Non-toxic | Non-toxic | 0.1 | 155 | 0.1 | -0.9 | 0.0036 (≈ 0.005 nM) | <80 | Non-toxic | 190 | 0.1 | <80 | Active | 120 | T/C (P388 [5]): 125%; Activity (Mus musculus [7]): Non-toxic; Activity (Mus musculus [9]): 0.4 g; Activity (Mus musculus [10]): Non-toxic; T/C (P388 [12]): 155%; Activity (Mus musculus [13]): 0 g; T/C (P388 [16]): 165%; Activity (Mus musculus [17]): Non-toxic; Activity (Mus musculus [21]): 0.3 g; Activity (Mus musculus [27]): 0.1 g; Activity (Paracentrotus lividus): 1 nM; Activity (Mus musculus [29]): 0.1 g; T/C (P388 [30]): 155%
COc1cc2cc(c1Cl)N(C)C(=O)C[C@H](OC(C)=O)[C@]1(C)O[C@H]1[C@H](C)[C@@H]1C[C@@](O)(NC(=O)O1)[C@H](OC)/C=C/C=C(\C)C2 | Non-toxic | 133 | Non-toxic | Non-toxic | Non-toxic | 0.5 | Non-toxic | Non-toxic | -1.2 | 150 | 0.3 | -1 | 0.0018 (≈ 0.00296 nM) | 173 | Non-toxic | 110 | 0 | 183 | Active | 158 | Activity (Mus musculus [31]): -0.6 g; Activity (Mus musculus [32]): Non-toxic; T/C (P388 [33]): 230%; Activity (Mus musculus [34]): Non-toxic; T/C (P388 [35]): 100%; T/C (P388 [36]): 150%; Activity (Mus musculus [37]): Non-toxic; Activity (Mus musculus [38]): -3.7 g; Activity (Mus musculus [39]): -1.1 g; Activity (Paracentrotus lividus): 1 ×10⁻⁸ mol/L; Activity (Mus musculus [29]): -0.3 g
COc1cc2cc(c1Cl)N(C)C(=O)C[C@H](OC(=O)C(C)C)[C@]1(C)O[C@H]1[C@H](C)[C@@H]1C[C@@](O)(NC(=O)O1)[C@H](OC)/C=C/C=C(\C)C2OC(C)=O (some centres not stated) | Non-toxic | 150 | Non-toxic | Non-toxic | Non-toxic | -0.9 | Non-toxic | Non-toxic | -0.9 | 166 | -0.8 | -0.4 | 0.0015 (≈ 0.00216 nM) | 170 | Non-toxic | 137 | -1 | <80 | Active | 179 | T/C (P388 [5]): 125%; Activity (Mus musculus [7]): Non-toxic; Activity (Mus musculus [9]): -0.6 g; Activity (Mus musculus [10]): Non-toxic; T/C (P388 [12]): 162%; Activity (Mus musculus [13]): -0.7 g; T/C (P388 [16]): 125%; Activity (Mus musculus [17]): Non-toxic; Activity (Mus musculus [21]): -0.5 g; Activity (Mus musculus [27]): -1.3 g; Activity (Paracentrotus lividus): 1 ×10⁻⁷ mol/L; Activity (Mus musculus [29]): -1 g; T/C (P388 [30]): 133%
